In brackets after ≈: the same amount, converted by molar mass.
Experiments:
[1] = tested on: Klebsiella pneumoniae; assay: Inhibition of KPC-2 in Klebsiella pneumoniae assessed as meropenem antibacterial activity at 4 ug/ml after 16 to 20 hrs by CLSI-based microbroth dilution method (Rvb >= […] ug/ml)
[2] = Inhibition of bacterial VIM-2 using nitrocefin as substrate preincubated for 15 mins followed by susbtrate addition and measured after 10 mins by spectrophotometric method; design: species or system Bacteria
Procedure, shortened: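 Purified β-lactamase inhibition. IC50 values are the average of duplicates unless otherwise indicated.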

[3] = molecular target: Beta-lactamase VIM-2 (Pseudomonas aeruginosa) (UniProt Q9K2N0); assay: Inhibition of VIM-2 in Pseudomonas aeruginosa assessed as meropenem antibacterial activity at 4 ug/ml after 16 to 20 hrs by CLSI-based microbroth dilution method (Rvb >= […] ug/ml)
[4] = Inhibition of bacterial AmpC using nitrocefin as substrate preincubated for 15 mins followed by susbtrate addition and measured after 10 mins by spectrophotometric method; design: species or system Bacteria
[5] = Inhibition of bacterial OXA-48 using nitrocefin as substrate preincubated for 15 mins followed by susbtrate addition and measured after 10 mins by spectrophotometric method; design: species or system Bacteria
[6] = tested on: Klebsiella pneumoniae; assay: Inhibition of VIM-4 in Klebsiella pneumoniae assessed as meropenem antibacterial activity at 4 ug/ml after 16 to 20 hrs by CLSI-based microbroth dilution method (Rvb >= […] ug/ml)
[7] = Inhibition of bacterial KPC-2 using imipenem as substrate preincubated for 15 mins followed by susbtrate addition and measured after 10 mins by spectrophotometric method; design: species or system Bacteria
[8] = tested on: Klebsiella pneumoniae; assay: Inhibition of OXA-48 in Klebsiella pneumoniae assessed as meropenem antibacterial activity at 4 ug/ml after 16 to 20 hrs by CLSI-based microbroth dilution method (Rvb >= […] ug/ml)
[9] = tested on: Pseudomonas aeruginosa; assay: Inhibition of VIM in Pseudomonas aeruginosa CDC-0457 assessed as cefepime antibacterial activity at 8 ug/ml after 16 to 20 hrs by CLSI-based microbroth dilution method
[10] = tested on: Klebsiella pneumoniae; assay: Inhibition of VIM-27/CTX-M-15/SHV-11/OXA-1 in Klebsiella pneumoniae CDC-0040 assessed as cefepime antibacterial activity at 8 ug/ml after 16 to 20 hrs by CLSI-based microbroth dilution method
[11] = tested on: Klebsiella pneumoniae; assay: Inhibition of KPC-2/SHV12/TEM-1 in Klebsiella pneumoniae CDC-0361 assessed as cefepime antibacterial activity at 8 ug/ml after 16 to 20 hrs by CLSI-based microbroth dilution method (reference value: […] ug/ml)
[12] = tested on: Klebsiella pneumoniae; assay: Inhibition of VIM-27/CTX-M-15/SHV-11/OXA-1 in Klebsiella pneumoniae CDC-0040 assessed as meropenem antibacterial activity at 4 ug/ml after 16 to 20 hrs by CLSI-based microbroth dilution method
[13] = tested on: Klebsiella pneumoniae ATCC BAA-1705; assay: Inhibition of KPC-2 in Klebsiella pneumoniae ATCC BAA 1705 assessed as meropenem antibacterial activity at 4 ug/ml after 16 to 20 hrs by CLSI-based microbroth dilution method (reference value: […] ug/ml)
[14] = tested on: Escherichia coli; assay: Inhibition of NDM in Escherichia coli CDC-0452 assessed as piperacillin antibacterial activity at 16 ug/ml after 16 to 20 hrs by CLSI-based microbroth dilution method (Rvb > […] ug/ml)
[15] = tested on: Klebsiella pneumoniae; assay: Inhibition of VIM-27/CTX-M-15/SHV-11/OXA-1 in Klebsiella pneumoniae CDC-0040 assessed as piperacillin antibacterial activity at 16 ug/ml after 16 to 20 hrs by CLSI-based microbroth dilution method
[16] = tested on: Escherichia coli; assay: Inhibition of NDM-1/CMY-6/OXA-1 in Escherichia coli CDC-0055 assessed as meropenem antibacterial activity at 4 ug/ml after 16 to 20 hrs by CLSI-based microbroth dilution method (reference value: […] ug/ml)
[17] = tested on: Escherichia coli; assay: Inhibition of NDM in Escherichia coli CDC-0452 assessed as cefepime antibacterial activity after 16 to 20 hrs by CLSI-based microbroth dilution method (reference value: […] ug/ml)
[18] = tested on: Klebsiella pneumoniae; assay: Inhibition of OXA-232/OXA-9/TEM-1A/CTX-M-15/OXA-1 in Klebsiella pneumoniae CDC-0066 assessed as cefepime antibacterial activity at 8 ug/ml after 16 to 20 hrs by CLSI-based microbroth dilution method (Rvb > […] ug/ml)
[19] = tested on: Klebsiella pneumoniae; assay: Inhibition of OXA-232/OXA-9/TEM-1A/CTX-M-15/OXA-1 in Klebsiella pneumoniae CDC-0066 assessed as piperacillin antibacterial activity at 16 ug/ml after 16 to 20 hrs by CLSI-based microbroth dilution method (Rvb > […] ug/ml)
[20] = tested on: Escherichia coli; assay: Inhibition of NDM-1/CMY-6/OXA-1 in Escherichia coli CDC-0055 assessed as cefepime antibacterial activity at 8 ug/ml after 16 to 20 hrs by CLSI-based microbroth dilution method
Procedure, shortened: (§1)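 MDR β-lactamase-producing Gram-negative clinical isolates. […] MIC was reported as the inhibitor concentration that restores the partner's antibacterial activity.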

[21] = tested on: Klebsiella pneumoniae; assay: Inhibition of KPC-2/SHV12/TEM-1 in Klebsiella pneumoniae CDC-0361 assessed as piperacillin antibacterial activity at 16 ug/ml after 16 to 20 hrs by CLSI-based microbroth dilution method (Rvb > […] ug/ml)
[22] = tested on: Klebsiella pneumoniae ATCC BAA-1705; assay: Inhibition of KPC-2 in Klebsiella pneumoniae ATCC BAA 1705 assessed as cefepime antibacterial activity at 8 ug/ml after 16 to 20 hrs by CLSI-based microbroth dilution method; procedure, shortened: as §1
[23] = tested on: Escherichia coli; assay: Inhibition of NDM in Escherichia coli CDC-0452 assessed as meropenem antibacterial activity at 4 ug/ml after 16 to 20 hrs by CLSI-based microbroth dilution method (reference value: […] ug/ml)
[24] = tested on: Klebsiella pneumoniae ATCC BAA-1705; assay: Inhibition of KPC-2 in Klebsiella pneumoniae ATCC BAA 1705 assessed as piperacillin antibacterial activity at 16 ug/ml after 16 to 20 hrs by CLSI-based microbroth dilution method (Rvb > […] ug/ml)
[25] = tested on: Pseudomonas aeruginosa; assay: Inhibition of KPC-2/PDC-42 in Pseudomonas aeruginosa CDC-0356 assessed as meropenem antibacterial activity at 4 ug/ml after 16 to 20 hrs by CLSI-based microbroth dilution method (reference value: […] ug/ml)
[26] = tested on: Escherichia coli; assay: Inhibition of NDM-1/CMY-6/OXA-1 in Escherichia coli CDC-0055 assessed as piperacillin antibacterial activity at 16 ug/ml after 16 to 20 hrs by CLSI-based microbroth dilution method; procedure, shortened: as §1
[27] = tested on: Pseudomonas aeruginosa; assay: Inhibition of KPC-2/PDC-42 in Pseudomonas aeruginosa CDC-0356 assessed as cefepime antibacterial activity at 8 ug/ml after 16 to 20 hrs by CLSI-based microbroth dilution method (Rvb > […] ug/ml)
[28] = tested on: Pseudomonas aeruginosa; assay: Inhibition of VIM in Pseudomonas aeruginosa CDC-0457 assessed as meropenem antibacterial activity at 4 ug/ml after 16 to 20 hrs by CLSI-based microbroth dilution method
[29] = tested on: Klebsiella pneumoniae; assay: Inhibition of KPC-2/SHV12/TEM-1 in Klebsiella pneumoniae CDC-0361 assessed as meropenem antibacterial activity at 4 ug/ml after 16 to 20 hrs by CLSI-based microbroth dilution method (reference value: […] ug/ml)
[30] = tested on: Pseudomonas aeruginosa; assay: Inhibition of VIM in Pseudomonas aeruginosa CDC-0457 assessed as piperacillin antibacterial activity at 16 ug/ml after 16 to 20 hrs by CLSI-based microbroth dilution method
[31] = tested on: Klebsiella pneumoniae; assay: Inhibition of OXA-232/OXA-9/TEM-1A/CTX-M-15/OXA-1 in Klebsiella pneumoniae CDC-0066 assessed as meropenem antibacterial activity at 4 ug/ml after 16 to 20 hrs by CLSI-based microbroth dilution method (reference value: […] ug/ml)
[32] = tested on: Pseudomonas aeruginosa; assay: Inhibition of KPC-2/PDC-42 in Pseudomonas aeruginosa CDC-0356 assessed as piperacillin antibacterial activity at 16 ug/ml after 16 to 20 hrs by CLSI-based microbroth dilution method (Rvb > […] ug/ml)

## O=C(C[C@H]1CC[C@H](N2CCNCC2)CC1)N[C@H]1Cc2cccc(C(=O)O)c2OB1O
[1]
  MIC: 4 µg/mL (≈ 9.63 µM)
[2]
  IC50: 1500 nM
[3]
  MIC: 16 µg/mL (≈ 38.5 µM)
[4]
  IC50: 3 nM
[5]
  IC50: 1520 nM
[6]
  MIC: 32 µg/mL (≈ 77.1 µM)
[7]
  IC50: 20 nM
[8]
  MIC: 16 µg/mL (≈ 38.5 µM)

## O=C(C[C@H]1CC[C@H](NCc2cnc[nH]2)CC1)N[C@H]1Cc2cccc(C(=O)O)c2OB1O
[1]
  MIC: 1 µg/mL (≈ 2.35 µM)
[2]
  IC50: 477 nM
[3]
  MIC: 1 µg/mL (≈ 2.35 µM)
[4]
  IC50: 14 nM
[5]
  IC50: 454 nM
[6]
  MIC: 8 µg/mL (≈ 18.8 µM)
[7]
  IC50: 36 nM
[8]
  MIC: 8 µg/mL (≈ 18.8 µM)

## CC(=O)N[C@H]1Cc2cccc(C(=O)O)c2OB1O
[9]
  MIC: > 16 µg/mL
[10]
  MIC: > 16 µg/mL
[11]
  MIC: 0.0079 µg/mL (≈ 0.0317 µM)
[12]
  MIC: > 16 µg/mL
[13]
  MIC: 0.0079 µg/mL (≈ 0.0317 µM)
[14]
  MIC: > 16 µg/mL
[15]
  MIC: > 16 µg/mL
[16]
  MIC: 16 µg/mL (≈ 64.2 µM)
[17]
  MIC: 8 µg/mL (≈ 32.1 µM)
[18]
  MIC: 1 µg/mL (≈ 4.02 µM)
[19]
  MIC: > 16 µg/mL
[20]
  MIC: > 16 µg/mL
[21]
  MIC: 2 µg/mL (≈ 8.03 µM)
[22]
  MIC: 0.0079 µg/mL (≈ 0.0317 µM)
[23]
  MIC: 8 µg/mL (≈ 32.1 µM)
[24]
  MIC: 2 µg/mL (≈ 8.03 µM)
[25]
  MIC: 2 µg/mL (≈ 8.03 µM)
[26]
  MIC: > 16 µg/mL
[27]
  MIC: 2 µg/mL (≈ 8.03 µM)
[28]
  MIC: > 16 µg/mL
[29]
  MIC: 0.0079 µg/mL (≈ 0.0317 µM)
[30]
  MIC: > 16 µg/mL
[31]
  MIC: 2 µg/mL (≈ 8.03 µM)
[32]
  MIC: 2 µg/mL (≈ 8.03 µM)

## NCCNc1ccc(CC(=O)N[C@H]2Cc3cccc(C(=O)O)c3OB2O)cc1
[1]
  MIC: 1 µg/mL (≈ 2.61 µM)
[2]
  IC50: 491 nM
[3]
  MIC: 0.5 µg/mL (≈ 1.3 µM)
[4]
  IC50: 5 nM
[5]
  IC50: 288 nM
[6]
  MIC: 8 µg/mL (≈ 20.9 µM)
[7]
  IC50: 22 nM
[8]
  MIC: 1 µg/mL (≈ 2.61 µM)

Reference: ChEMBL document CHEMBL4354828, “Discovery of Taniborbactam (VNRX-5133): A Broad-Spectrum Serine- and Metallo-β-lactamase Inhibitor for Carbapenem-Resistant Bacterial Infections” (J Med Chem, 2020)
